Results taken from ChEMBL document CHEMBL1142361, “Phenylglycine and phenylalanine derivatives as potent and selective HDAC1 inhibitors (SHI-1)” (Bioorg Med Chem Lett, 2008).
In brackets after ≈: the same amount, converted by molar mass. One block for each compound: values may come before it.

Key:
HCT-116 = assay: Antiproliferative activity against human HCT116 cells after 72 hrs; format: functional
[1] = Log D at pH 7 by HPLC; format: physicochemical; conditions: buffer
[2] = Aqueous solubility at pH 7 by HPLC; format: physicochemical; conditions: buffer
Summary of the method: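 A 200 µM sample in PBS-buffered water at pH 7 was agitated 24 h at room temperature and then filtered. A 100 µM reference was fully dissolved in MeOH:MeCN:DMSO (8:1:1). Both were run by the same high-throughput HPLC method, and the peak areas were compared to give the dissolved concentration. The assay caps at 200 µM.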

[3] = Drug level in HCT116 cells xenografted mouse plasma at 65 mg/kg, ip qd after 2 hrs on day 21; format: ADME, organism-based, HCT-116; set-up: dose 65 mg/kg, route intraperitoneal
Summary of the method: (§1)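 Mice bearing HCT116 xenografts were dosed ip in a 21-day study at 50, 65 and 80 mg/kg alongside vehicle. Plasma drug levels were measured 2, 4 and 24 h post-dose.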

[4] = target: Histone deacetylase 5 (Homo sapiens) (UniProt Q9UQL6); assay: Inhibition of HDAC5
[5] = Drug level in HCT116 cells xenografted mouse plasma at 65 mg/kg, ip qd after 4 hrs on day 21; format: ADME, organism-based, HCT-116; set-up: dose 65 mg/kg, route intraperitoneal; summary of the method: as §1
[6] = Selectivity for HDAC1 over HDAC8
[7] = Selectivity for HDAC1 over HDAC6
[8] = Volume of distribution at steady state in dog at 0.5 mg/kg, iv and 1 mg/kg, po; format: ADME, organism-based, Canis lupus familiaris; conditions: in vivo, read-out: Vdss
[9] = target: Histone deacetylase 4 (Homo sapiens) (UniProt P56524); assay: Inhibition of HDAC4
[10] = Drug level in HCT116 cells xenografted mouse plasma at 65 mg/kg, ip qd after 24 hrs on day 21; format: ADME, organism-based, HCT-116; set-up: dose 65 mg/kg, route intraperitoneal; summary of the method: as §1
[11] = target: T1, Histone deacetylase 7 (Homo sapiens) (UniProt Q8WUI4); assay: Inhibition of HDAC7
T1 sequence (whole entry): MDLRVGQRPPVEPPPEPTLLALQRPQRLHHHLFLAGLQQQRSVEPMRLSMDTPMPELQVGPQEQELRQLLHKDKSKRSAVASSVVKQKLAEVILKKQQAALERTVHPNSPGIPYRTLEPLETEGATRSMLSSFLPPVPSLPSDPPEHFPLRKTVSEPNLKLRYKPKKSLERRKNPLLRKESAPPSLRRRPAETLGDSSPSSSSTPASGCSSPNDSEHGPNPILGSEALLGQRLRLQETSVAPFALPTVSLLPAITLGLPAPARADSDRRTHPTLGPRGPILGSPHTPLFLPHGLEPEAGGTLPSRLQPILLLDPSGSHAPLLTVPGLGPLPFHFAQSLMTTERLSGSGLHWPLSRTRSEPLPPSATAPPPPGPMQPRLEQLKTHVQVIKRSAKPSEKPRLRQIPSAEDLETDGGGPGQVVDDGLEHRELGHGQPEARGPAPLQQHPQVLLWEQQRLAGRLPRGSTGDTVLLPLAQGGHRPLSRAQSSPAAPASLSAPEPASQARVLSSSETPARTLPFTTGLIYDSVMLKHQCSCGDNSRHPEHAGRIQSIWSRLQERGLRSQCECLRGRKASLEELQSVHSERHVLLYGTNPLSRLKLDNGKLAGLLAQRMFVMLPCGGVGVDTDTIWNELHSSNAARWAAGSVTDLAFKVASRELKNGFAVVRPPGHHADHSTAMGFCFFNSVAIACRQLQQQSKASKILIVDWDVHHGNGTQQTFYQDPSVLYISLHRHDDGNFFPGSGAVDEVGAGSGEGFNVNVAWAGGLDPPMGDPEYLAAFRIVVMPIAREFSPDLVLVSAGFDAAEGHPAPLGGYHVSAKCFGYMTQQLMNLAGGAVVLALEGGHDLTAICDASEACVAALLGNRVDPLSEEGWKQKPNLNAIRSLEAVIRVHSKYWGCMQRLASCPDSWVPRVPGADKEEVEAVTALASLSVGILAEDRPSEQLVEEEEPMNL

[12] = Selectivity for HDAC1 over HDAC3
[13] = Drug level in HCT116 cells xenografted mouse plasma at ip qd after 4 hrs on day 21
[14] = target: T2, Protein deacetylase HDAC6 (Homo sapiens) (UniProt Q9UBN7); assay: Inhibition of HDAC6
T2 sequence (whole entry): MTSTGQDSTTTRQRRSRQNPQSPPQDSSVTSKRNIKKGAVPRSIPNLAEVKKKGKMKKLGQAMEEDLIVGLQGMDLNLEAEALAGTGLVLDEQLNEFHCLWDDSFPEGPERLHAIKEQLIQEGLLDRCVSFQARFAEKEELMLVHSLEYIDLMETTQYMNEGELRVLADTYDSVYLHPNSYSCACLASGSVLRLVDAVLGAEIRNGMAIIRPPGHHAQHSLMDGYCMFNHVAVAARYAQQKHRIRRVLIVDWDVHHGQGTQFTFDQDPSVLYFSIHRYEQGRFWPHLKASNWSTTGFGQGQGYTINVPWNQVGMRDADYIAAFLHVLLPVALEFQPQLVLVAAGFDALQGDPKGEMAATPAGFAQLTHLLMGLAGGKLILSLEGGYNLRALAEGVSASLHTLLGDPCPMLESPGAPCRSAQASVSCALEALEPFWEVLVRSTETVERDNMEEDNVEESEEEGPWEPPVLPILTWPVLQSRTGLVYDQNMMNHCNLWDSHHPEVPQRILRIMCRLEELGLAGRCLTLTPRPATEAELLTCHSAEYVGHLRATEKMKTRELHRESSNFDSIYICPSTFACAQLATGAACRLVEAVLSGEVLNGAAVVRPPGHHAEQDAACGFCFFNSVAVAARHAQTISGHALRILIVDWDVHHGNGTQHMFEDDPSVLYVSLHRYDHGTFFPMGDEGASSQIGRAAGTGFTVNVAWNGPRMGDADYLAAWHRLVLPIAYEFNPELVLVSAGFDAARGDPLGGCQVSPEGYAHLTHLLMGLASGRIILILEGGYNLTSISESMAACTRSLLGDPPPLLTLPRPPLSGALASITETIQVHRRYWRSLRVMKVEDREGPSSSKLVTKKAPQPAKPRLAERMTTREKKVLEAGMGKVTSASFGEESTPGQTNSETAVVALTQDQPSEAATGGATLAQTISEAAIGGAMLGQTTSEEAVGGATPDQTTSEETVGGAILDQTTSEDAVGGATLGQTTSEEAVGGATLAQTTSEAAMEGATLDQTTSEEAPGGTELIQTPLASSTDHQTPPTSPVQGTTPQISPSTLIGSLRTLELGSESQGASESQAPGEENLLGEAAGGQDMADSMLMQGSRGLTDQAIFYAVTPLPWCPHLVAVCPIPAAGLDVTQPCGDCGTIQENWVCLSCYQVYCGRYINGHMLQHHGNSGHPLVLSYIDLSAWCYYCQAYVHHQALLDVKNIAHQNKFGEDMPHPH

[15] = Selectivity for HDAC1 over HDAC5
[16] = target: Histone deacetylase 3 (Homo sapiens) (UniProt O15379); assay: Inhibition of HDAC3
[17] = Clearance in rhesus monkey at 0.5 mg/kg, iv and 1 mg/kg, po; format: ADME, organism-based, Macaca mulatta; conditions: in vivo
[18] = Half life in rhesus monkey at 0.5 mg/kg, iv and 1 mg/kg, po; format: ADME, organism-based, Macaca mulatta; conditions: in vivo
[19] = target: T3, Histone deacetylase 11 (Homo sapiens) (UniProt Q96DB2); assay: Inhibition of HDAC11
T3 sequence (whole entry): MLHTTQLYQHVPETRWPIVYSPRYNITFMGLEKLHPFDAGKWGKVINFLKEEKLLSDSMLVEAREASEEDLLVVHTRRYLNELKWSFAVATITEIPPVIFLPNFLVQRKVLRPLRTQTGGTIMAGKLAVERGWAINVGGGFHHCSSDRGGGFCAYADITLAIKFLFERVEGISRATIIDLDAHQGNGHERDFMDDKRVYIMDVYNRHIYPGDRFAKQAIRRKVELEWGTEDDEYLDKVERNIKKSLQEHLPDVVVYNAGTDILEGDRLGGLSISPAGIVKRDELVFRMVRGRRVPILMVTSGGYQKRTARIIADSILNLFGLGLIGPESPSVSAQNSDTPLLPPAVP

[20] = Selectivity for HDAC1 over HDAC7
[21] = Volume of distribution at steady state in rhesus monkey at 0.5 mg/kg, iv and 1 mg/kg, po; format: ADME, organism-based, Macaca mulatta; conditions: in vivo, read-out: Vdss
[22] = Drug level in HCT116 cells xenografted mouse plasma at ip qd after 24 hrs on day 21
[23] = Bioavailability in rat at 4 mg/kg, po; format: ADME, organism-based; conditions: in vivo
[24] = Half life in dog at 0.5 mg/kg, iv and 1 mg/kg, po; format: ADME, organism-based, Canis lupus familiaris; conditions: in vivo
[25] = Half life in rat at 2 mg/kg, iv and 4 mg/kg, po; format: ADME, organism-based; conditions: in vivo
[26] = Volume of distribution at steady state in rat at 2 mg/kg, iv and 4 mg/kg, po; format: ADME, organism-based; conditions: in vivo, read-out: Vdss
[27] = Selectivity for HDAC1 over HDAC2
[28] = Bioavailability in dog at 1 mg/kg, po; format: ADME, organism-based, Canis lupus familiaris; conditions: in vivo
[29] = Bioavailability in rhesus monkey at 1 mg/kg, po; format: ADME, organism-based, Macaca mulatta; conditions: in vivo
[30] = target: T4, Histone deacetylase 8 (Homo sapiens) (UniProt Q9BY41); assay: Inhibition of HDAC8
T4 sequence (whole entry): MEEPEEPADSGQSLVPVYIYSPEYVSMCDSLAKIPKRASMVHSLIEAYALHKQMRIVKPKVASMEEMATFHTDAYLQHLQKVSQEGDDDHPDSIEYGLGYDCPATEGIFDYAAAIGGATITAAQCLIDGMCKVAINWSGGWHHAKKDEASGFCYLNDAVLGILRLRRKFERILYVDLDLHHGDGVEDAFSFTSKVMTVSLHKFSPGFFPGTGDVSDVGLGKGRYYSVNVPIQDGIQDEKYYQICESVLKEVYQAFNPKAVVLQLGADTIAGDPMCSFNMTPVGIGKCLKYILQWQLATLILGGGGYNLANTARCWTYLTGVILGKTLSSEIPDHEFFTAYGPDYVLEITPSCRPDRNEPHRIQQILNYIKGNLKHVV

[31] = Selectivity for HDAC1 over HDAC4
[32] = Drug level in HCT116 cells xenografted mouse plasma at ip qd after 2 hrs on day 21
[33] = Clearance in dog at 0.5 mg/kg, iv and 1 mg/kg, po; format: ADME, organism-based, Canis lupus familiaris; conditions: in vivo
[34] = Selectivity for HDAC1 over HDAC11
[35] = Clearance in rat at 2 mg/kg, iv and 4 mg/kg, po; format: ADME, organism-based; conditions: in vivo

Sequence of Histone deacetylase 3 (Homo sapiens) (O15379 whole entry): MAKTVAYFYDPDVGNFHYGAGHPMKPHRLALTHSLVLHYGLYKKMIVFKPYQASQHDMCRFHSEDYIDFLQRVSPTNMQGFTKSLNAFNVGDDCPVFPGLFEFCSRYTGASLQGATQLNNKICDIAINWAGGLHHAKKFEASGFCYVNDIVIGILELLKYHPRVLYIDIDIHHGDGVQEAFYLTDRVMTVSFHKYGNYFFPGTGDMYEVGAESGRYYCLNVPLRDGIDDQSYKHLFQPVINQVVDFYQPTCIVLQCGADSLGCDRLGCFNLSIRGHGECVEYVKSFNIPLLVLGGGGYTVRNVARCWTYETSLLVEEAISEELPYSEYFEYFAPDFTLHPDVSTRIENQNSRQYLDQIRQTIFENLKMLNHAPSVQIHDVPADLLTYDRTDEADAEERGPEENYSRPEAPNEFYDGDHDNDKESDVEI
Sequence of Histone deacetylase 5 (Homo sapiens) (Q9UQL6 whole entry): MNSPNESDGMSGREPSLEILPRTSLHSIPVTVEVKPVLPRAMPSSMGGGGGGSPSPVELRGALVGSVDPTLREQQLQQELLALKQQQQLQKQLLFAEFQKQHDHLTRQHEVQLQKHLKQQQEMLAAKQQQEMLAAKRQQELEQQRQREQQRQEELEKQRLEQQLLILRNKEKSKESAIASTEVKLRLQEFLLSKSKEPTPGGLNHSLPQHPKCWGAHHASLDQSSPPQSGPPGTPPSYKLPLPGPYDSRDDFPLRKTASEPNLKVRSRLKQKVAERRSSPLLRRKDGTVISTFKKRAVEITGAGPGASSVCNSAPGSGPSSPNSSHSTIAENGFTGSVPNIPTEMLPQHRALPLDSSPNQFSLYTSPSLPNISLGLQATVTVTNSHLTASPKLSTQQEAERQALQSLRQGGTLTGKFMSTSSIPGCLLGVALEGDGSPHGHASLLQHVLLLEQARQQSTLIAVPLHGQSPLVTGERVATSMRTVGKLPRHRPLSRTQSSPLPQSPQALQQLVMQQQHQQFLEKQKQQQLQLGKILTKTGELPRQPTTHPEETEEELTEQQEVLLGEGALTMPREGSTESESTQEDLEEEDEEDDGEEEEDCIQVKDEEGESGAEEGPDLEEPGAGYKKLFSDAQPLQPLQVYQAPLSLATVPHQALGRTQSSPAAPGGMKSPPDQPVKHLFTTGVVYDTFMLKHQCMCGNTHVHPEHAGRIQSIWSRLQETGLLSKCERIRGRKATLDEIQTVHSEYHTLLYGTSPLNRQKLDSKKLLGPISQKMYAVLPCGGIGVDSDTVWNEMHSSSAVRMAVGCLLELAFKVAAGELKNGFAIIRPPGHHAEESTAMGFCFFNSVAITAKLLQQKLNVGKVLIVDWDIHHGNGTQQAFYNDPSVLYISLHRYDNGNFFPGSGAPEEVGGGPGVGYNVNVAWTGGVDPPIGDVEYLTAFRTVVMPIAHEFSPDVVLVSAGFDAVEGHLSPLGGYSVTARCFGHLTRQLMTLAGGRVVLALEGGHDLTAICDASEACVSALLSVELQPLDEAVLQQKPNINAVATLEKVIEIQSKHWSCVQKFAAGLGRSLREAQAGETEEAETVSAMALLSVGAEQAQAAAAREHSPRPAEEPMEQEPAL
Sequence of Histone deacetylase 4 (Homo sapiens) (P56524 whole entry): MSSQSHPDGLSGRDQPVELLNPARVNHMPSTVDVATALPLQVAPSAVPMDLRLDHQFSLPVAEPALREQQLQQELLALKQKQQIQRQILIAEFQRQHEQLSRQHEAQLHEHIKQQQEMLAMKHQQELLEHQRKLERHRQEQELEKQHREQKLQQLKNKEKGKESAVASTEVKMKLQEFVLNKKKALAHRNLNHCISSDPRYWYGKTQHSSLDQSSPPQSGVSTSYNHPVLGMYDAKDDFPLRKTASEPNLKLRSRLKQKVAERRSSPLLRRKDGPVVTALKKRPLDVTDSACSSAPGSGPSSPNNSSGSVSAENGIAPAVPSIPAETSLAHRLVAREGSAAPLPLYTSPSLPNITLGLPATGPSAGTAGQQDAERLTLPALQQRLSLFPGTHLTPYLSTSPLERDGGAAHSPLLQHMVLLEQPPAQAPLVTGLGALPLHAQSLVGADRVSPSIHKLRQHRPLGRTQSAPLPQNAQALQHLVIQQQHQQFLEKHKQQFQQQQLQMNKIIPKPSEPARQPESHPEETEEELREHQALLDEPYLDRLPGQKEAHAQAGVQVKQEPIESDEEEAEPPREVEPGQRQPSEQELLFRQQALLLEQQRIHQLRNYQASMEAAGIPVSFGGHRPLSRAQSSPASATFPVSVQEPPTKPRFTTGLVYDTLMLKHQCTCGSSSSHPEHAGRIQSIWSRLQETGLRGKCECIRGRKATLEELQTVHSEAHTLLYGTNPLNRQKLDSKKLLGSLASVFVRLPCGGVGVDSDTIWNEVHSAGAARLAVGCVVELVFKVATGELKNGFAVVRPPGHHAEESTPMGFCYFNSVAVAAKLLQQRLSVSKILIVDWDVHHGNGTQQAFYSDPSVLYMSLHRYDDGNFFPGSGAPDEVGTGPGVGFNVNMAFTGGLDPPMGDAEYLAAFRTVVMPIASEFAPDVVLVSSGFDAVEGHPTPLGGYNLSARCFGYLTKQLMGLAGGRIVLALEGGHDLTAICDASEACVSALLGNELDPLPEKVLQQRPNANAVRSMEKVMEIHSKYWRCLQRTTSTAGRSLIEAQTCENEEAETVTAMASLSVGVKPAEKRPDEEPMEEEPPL

Compound: NC(=O)[C@@H](N)Cc1ccc(C(=O)Nc2cc(-c3cccs3)ccc2N)cc1
Activity (HCT-116): 260 nM

Compound: CNC(=O)C(NC(=O)OC)c1ccc(C(=O)Nc2cc(-c3cccs3)ccc2N)cc1 (configuration not stated)
Activity (HCT-116): 410 nM

Compound: CNC(=O)C(NS(C)(=O)=O)c1ccc(C(=O)Nc2cc(-c3cccs3)ccc2N)cc1 (configuration not stated)
Activity (HCT-116): 780 nM

Compound: CNC(=O)NC(C(=O)NC)c1ccc(C(=O)Nc2cc(-c3cccs3)ccc2N)cc1 (configuration not stated)
Activity (HCT-116): 960 nM

logD [1]: 1.49
solubility [2]: 185 µM (≈ 67.8 µg/mL)
Compound: NC(=O)C(N)c1ccc(C(=O)Nc2cc(-c3cccs3)ccc2N)cc1 (configuration not stated)
Activity (HCT-116): 350 nM

logD [1]: 2.7
Compound: Nc1ccc(-c2cccs2)cc1NC(=O)c1ccccc1
Activity (HCT-116): 720 nM

Compound: NC(=O)[C@@H](N)c1ccc(C(=O)Nc2cc(-c3cccs3)ccc2N)cc1
Activity (HCT-116): 510 nM

concentration at 2 h [3]: 28.6 µM
Activity [4]: > 50 µM
concentration at 4 h [5]: 10 µM
Selectivity ratio [6]: 3500
Selectivity ratio [7]: > 5000
Vd [8]: 3.2 L/kg
Activity [9]: > 50 µM
concentration at 24 h [10]: 0.02 µM
Activity [11]: > 50 µM
Selectivity ratio [12]: 340
concentration at 4 h [13]: 4.1 µM
Activity [14]: > 50 µM
Selectivity ratio [15]: > 5000
Activity [16]: 3.4 µM
clearance [17]: 16 mL/min/kg
half-life [18]: 1.6 h
Activity [19]: 3.6 µM
Selectivity ratio [20]: > 5000
Vd [21]: 1.6 L/kg
concentration at 24 h [22]: 0.01 µM
bioavailability [23]: 27%
half-life [24]: 5.4 h
half-life [25]: 5.9 h
logD [1]: 1.57
Vd [26]: 7.6 L/kg
Selectivity ratio [27]: 13
bioavailability [28]: 17%
bioavailability [29]: 5%
Activity [30]: 35 µM
Selectivity ratio [31]: > 5000
concentration at 2 h [32]: 17.9 µM
clearance [33]: 11 mL/min/kg
Selectivity ratio [34]: 360
solubility [2]: 185 µM (≈ 70.4 µg/mL)
clearance [35]: 38 mL/min/kg
Compound: CNC(=O)C(N)c1ccc(C(=O)Nc2cc(-c3cccs3)ccc2N)cc1 (configuration not stated)
Activity (HCT-116): 450 nM

Compound: Nc1ccc(-c2cccs2)cc1NC(=O)c1ccc(C(N)C(=O)O)cc1 (configuration not stated)
Activity (HCT-116): >20000 nM
